Experiments:
[1] = target: T1, Peroxisome proliferator-activated receptor delta (Mus musculus, UniProt P35396); assay: Compound was tested for its agonist activity against murine Peroxisome proliferator activated receptor delta-GAL4 chimeric receptor in transfected CV-1 cells; format: functional, cell-based
T1 sequence (P35396 whole entry): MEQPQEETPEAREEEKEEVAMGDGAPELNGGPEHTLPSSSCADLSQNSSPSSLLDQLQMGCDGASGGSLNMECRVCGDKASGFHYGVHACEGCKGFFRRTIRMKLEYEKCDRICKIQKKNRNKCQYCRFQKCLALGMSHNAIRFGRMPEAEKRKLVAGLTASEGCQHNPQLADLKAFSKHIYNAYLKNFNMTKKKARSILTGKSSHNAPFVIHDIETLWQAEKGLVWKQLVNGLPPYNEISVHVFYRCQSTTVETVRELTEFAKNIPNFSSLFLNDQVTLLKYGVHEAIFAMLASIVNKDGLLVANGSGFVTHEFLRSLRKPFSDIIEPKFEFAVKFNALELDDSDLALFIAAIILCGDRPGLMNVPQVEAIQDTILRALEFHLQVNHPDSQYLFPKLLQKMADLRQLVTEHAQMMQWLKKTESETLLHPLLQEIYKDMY

[2] = target: T2, Peroxisome proliferator-activated receptor alpha (Mus musculus, UniProt P23204); assay: Compound was tested for its agonist activity against murine Peroxisome proliferator activated receptor alpha-Gal4 chimeric receptor transfected CV-1 cells; format: functional, cell-based
T2 sequence (P23204 whole entry): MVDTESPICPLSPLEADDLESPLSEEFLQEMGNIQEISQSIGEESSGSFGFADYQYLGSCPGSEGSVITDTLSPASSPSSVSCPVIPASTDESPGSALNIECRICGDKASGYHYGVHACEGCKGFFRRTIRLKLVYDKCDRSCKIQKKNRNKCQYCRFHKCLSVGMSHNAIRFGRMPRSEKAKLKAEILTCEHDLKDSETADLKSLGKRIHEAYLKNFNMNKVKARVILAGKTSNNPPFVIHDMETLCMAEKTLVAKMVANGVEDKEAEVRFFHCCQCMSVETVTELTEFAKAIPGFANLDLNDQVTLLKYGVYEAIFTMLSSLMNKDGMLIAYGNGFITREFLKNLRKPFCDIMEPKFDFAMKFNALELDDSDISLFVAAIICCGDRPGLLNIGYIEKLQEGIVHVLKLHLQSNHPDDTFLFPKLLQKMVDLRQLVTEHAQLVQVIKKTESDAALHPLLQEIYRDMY
Summary of the method: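 PPAR-GAL4 chimeric receptor transiently transfected into CV-1 cells; reporter activity read after compound exposure, with concentrations tested up to 300 µM.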

[3] = target: T3, Peroxisome proliferator-activated receptor gamma (Mus musculus, UniProt P37238); assay: Compound was tested for its agonist activity against murine Peroxisome proliferator activated receptor gamma-Gal4 chimeric receptor in transfected CV-1 cells; format: functional, cell-based
T3 sequence (P37238 whole entry): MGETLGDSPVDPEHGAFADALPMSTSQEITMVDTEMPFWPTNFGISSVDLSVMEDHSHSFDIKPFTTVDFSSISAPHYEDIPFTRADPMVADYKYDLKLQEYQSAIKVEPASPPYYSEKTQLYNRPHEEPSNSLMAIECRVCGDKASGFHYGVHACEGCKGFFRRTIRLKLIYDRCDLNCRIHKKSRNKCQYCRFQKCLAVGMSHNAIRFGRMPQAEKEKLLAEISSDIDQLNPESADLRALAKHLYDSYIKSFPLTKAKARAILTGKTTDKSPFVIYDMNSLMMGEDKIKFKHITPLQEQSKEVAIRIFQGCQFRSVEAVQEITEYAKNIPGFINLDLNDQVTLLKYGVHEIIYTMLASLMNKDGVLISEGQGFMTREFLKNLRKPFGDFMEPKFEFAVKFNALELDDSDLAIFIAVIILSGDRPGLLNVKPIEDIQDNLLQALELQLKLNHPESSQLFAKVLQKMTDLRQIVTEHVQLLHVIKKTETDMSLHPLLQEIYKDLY

Rattus norvegicus = species: Rattus norvegicus; assay: Minimum effective dose producing a 40-60% decrease in serum TLDL cholesterol in rats relative to vehicle -treated controls; format: functional; settings: read-out: MED
[4] = target: T4, Peroxisome proliferator-activated receptor gamma (Homo sapiens, UniProt P37231)
T4 sequence (P37231 whole entry): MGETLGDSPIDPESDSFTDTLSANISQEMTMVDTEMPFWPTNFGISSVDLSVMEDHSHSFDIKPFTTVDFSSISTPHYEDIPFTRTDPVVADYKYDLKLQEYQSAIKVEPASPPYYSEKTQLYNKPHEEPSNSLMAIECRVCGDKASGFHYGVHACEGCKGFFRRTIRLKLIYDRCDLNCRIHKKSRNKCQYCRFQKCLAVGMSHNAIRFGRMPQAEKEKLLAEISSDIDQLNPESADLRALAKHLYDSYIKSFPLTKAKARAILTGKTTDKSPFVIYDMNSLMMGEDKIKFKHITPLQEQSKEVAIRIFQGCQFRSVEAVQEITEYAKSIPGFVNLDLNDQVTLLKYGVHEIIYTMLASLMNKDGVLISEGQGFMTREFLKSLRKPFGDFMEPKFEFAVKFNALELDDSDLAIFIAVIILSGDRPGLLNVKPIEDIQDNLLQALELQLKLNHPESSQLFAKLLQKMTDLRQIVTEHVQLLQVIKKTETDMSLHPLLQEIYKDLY

[5] = target: T5, Peroxisome proliferator-activated receptor alpha (Homo sapiens, UniProt Q07869)
T5 sequence (Q07869 whole entry): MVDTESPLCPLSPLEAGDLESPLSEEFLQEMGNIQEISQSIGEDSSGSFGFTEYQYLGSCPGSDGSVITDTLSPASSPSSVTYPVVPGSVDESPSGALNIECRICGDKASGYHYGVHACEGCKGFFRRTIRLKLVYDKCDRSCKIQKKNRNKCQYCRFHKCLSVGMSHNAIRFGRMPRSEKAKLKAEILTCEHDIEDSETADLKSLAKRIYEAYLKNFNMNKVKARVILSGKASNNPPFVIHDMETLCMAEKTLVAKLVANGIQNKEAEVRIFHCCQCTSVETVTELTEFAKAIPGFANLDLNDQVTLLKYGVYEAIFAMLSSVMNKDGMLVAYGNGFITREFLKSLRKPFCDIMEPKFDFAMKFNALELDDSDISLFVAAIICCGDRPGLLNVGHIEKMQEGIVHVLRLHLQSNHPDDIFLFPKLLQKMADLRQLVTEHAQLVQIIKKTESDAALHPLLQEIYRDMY

[6] = target: T6, Peroxisome proliferator-activated receptor delta (Homo sapiens, UniProt Q03181); assay: Compound was tested for agonist activity on human Peroxisome proliferator activated receptor delta-GAL4 chimeric receptor in transfected CV-1 cells; format: functional, cell-based
T6 sequence (Q03181 whole entry): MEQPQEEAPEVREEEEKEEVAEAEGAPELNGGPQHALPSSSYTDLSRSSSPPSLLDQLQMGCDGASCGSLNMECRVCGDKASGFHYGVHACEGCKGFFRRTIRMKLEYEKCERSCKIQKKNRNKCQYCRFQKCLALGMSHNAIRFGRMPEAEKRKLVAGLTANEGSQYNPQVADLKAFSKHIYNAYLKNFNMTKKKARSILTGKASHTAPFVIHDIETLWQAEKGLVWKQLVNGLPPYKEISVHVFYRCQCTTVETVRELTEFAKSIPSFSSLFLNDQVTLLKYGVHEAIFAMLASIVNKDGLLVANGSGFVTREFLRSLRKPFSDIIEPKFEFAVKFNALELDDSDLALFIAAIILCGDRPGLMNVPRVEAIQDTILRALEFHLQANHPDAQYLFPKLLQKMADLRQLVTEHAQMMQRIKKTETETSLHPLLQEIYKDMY

[7] = target: T1, Peroxisome proliferator-activated receptor delta; assay: Compound was tested for its agonist activity against murine Peroxisome proliferator activated receptor delta-GAL4 chimeric receptor in transfected CV-1 cells; IA = Inactive; format: functional, cell-based
[8] = target: T6, Peroxisome proliferator-activated receptor delta; assay: Compound was tested for agonist activity on human Peroxisome proliferator activated receptor delta-GAL4 chimeric receptor in transfected CV-1 cells; IA = Inactive; format: functional, cell-based

| Compound | EC50 [2] | EC50 [3] | EC50 [4] | EC50 [5] | EC50 [7] | EC50 [8] | EC50 [1] | minimal effective dose (Rattus norvegicus) | EC50 [6] |
| --- | --- | --- | --- | --- | --- | --- | --- | --- | --- |
| CC(C)(Oc1ccc(CCN(CCCCCC2CCCCC2)C(=O)Nc2ccc(F)cc2)cc1)C(=O)O | 53 nM | 1000 nM | 1600 nM | 150 nM |  |  | 23000 nM | 1 mg/kg |  |
| CCCCCCCN(CCc1ccc(OC(C)(C)C(=O)O)cc1)C(=O)Nc1ccc(F)cc1F | 10 nM | 400 nM | 200 nM | 790 nM |  |  | 3200 nM | 0.1 mg/kg |  |
| CC(C)(Oc1ccc(CCN(C(=O)Nc2ccc(F)cc2F)C2CCCCCC2)cc1)C(=O)O | 120 nM | 12 nM | 6 nM |  |  |  | 1400 nM | 1 mg/kg | 790 nM |
| CCCCCCCN(CCc1ccc(SC(C)(C)C(=O)O)cc1)C(=O)Nc1ccc(F)cc1F [GSK-9578] | 5 nM | 1500 nM |  |  |  |  | 2600 nM | 0.2 mg/kg | 1400 nM |

More lines, main results first:

| EC50 [2] | EC50 [3] | EC50 [4] | EC50 [5] | EC50 [7] | EC50 [8] | Compound | EC50 [1] | minimal effective dose (Rattus norvegicus) | EC50 [6] |
| --- | --- | --- | --- | --- | --- | --- | --- | --- | --- |
| 33 nM | 870 nM | 280 nM | 410 nM |  |  | CCCCCCCN(CCc1ccc(OC(C)(C)C(=O)O)cc1)C(=O)Nc1ccc(F)cc1 | 5500 nM | 0.1 mg/kg | 3100 nM |
|  | 250000 nM |  |  | Not Active | Not Active | CC(C)(Oc1ccc(C(=O)c2ccc(Cl)cc2)cc1)C(=O)O [FENOFIBRIC ACID] |  | 50 mg/kg |  |
| 50000 nM | > 300000 nM | > 300000 nM | 55000 nM | Not Active | Not Active | CC(C)(Oc1ccc(Cl)cc1)C(=O)O [CLOFIBRIC ACID] |  |  |  |
| 90000 nM | 55000 nM | 60000 nM |  |  |  | CC(C)(Oc1ccc(CCNC(=O)c2ccc(Cl)cc2)cc1)C(=O)O [BEZAFIBRATE] | 110000 nM | 50 mg/kg | 20000 nM |

Reference: ChEMBL document CHEMBL1132388, “A ureido-thioisobutyric acid (GW9578) is a subtype-selective PPARalpha agonist with potent lipid-lowering activity” (J Med Chem, 1999)
